Data published in ChEMBL document CHEMBL1221237, “Synthesis of N-aryl-3-(indol-3-yl)propanamides and their immunosuppressive activities” (Bioorg Med Chem Lett, 2010).
Active and inactive are the calls of the source. The rule behind the calls is not given here.

Assays:
Mus musculus [1] = test: Acute toxicity in BALB/C mouse at 50 to 120 mg/kg, po qd for 5 days; assay type: organism-based; set-up: dose 50-120 mg/kg, route oral; conditions: in vivo, 120 h
Outline: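 Female BALB/C mice, 8-9 weeks old, groups of five. Dosed orally once daily for 5 days in olive oil, from priming to challenge, within a DTH study: primed iv with 5×10^6 SRBC, footpad challenge with SRBC on day 4. Acute toxicity judged by observation against untreated control mice over the 5-day treatment.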

Aurora kinase A = molecular target: T1, Aurora kinase A (Homo sapiens, UniProt O14965); test: Inhibition of recombinant aurora A after 1 hr
T1 sequence (O14965 whole entry): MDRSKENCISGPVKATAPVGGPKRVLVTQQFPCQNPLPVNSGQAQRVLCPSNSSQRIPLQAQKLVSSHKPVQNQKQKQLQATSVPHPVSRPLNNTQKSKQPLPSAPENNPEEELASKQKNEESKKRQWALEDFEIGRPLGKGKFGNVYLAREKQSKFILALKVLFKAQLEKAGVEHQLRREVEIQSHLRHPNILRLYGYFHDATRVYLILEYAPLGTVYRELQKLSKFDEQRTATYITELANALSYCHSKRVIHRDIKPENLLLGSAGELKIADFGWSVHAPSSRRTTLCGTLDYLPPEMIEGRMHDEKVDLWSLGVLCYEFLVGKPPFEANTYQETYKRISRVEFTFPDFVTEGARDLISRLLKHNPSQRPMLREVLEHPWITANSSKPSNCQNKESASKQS
Outline: (§1)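 Recombinant kinase with substrate and 10 μM ATP, 1 h incubation. Compound at 10 final concentrations, 3.16 nM-100 μM. Activity read by AlphaScreen Protein-A detection after bead-mix stop; IC50 derived.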

Splenocyte [2] = test: (§2) Immunosuppressive activity in C57BL/6 mouse splenocytes assessed as inhibition of cell proliferation after 72 hrs by MTT assay; assay type: functional, cell-based
Outline: (§3)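 Splenocytes pooled from two spleens of 8-week-old female C57BL/6 mice, red cells lysed with 20 mM Tris-HCl/140 mM NH4Cl, seeded 1.5×10^5/well. Stimulated with 1 μg/mL ConA, compounds diluted from DMSO into RPMI with 10% FCS and 50 μM mercaptoethanol. 72 h at 37 °C, 5% CO2. MTT 4 h, OD 570 nm, sextuplicate. Inhibition = (control OD − treated OD)/control OD × 100.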

[3] = as §2; assay type: functional, cell-based; conditions: C57BL/6, Splenocyte; outline: as §3
Mus musculus [4] = test: Immunosuppressive activity in delayed-type hypersensitivity po dosed BALB/C mouse model assessed as inhibition of sheep RBC-induced foot-pad swelling administered qd for 5 days measured after 24 hrs last post dose; assay type: functional, organism-based
Outline: (§4)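 Groups of five female BALB/c mice, 8-9 weeks old, primed iv with 5×10^6 SRBC in PBS. Compound in olive oil given orally daily for 5 days, from priming to challenge. Day 4: 3-4×10^8 SRBC into right hind footpad, PBS into left. Swelling difference read 24 h later; inhibition taken against untreated controls. Mean ± SEM, Dunnett test.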

[5] = molecular target: Homeodomain-interacting protein kinase 1 (Homo sapiens, UniProt Q86Z02); test: Inhibition of recombinant HIPK1 after 1 hr; outline: as §1
[6] = molecular target: T2, Tyrosine-protein kinase JAK3 (Homo sapiens, UniProt P52333); test: Inhibition of recombinant JAK3 after 1 hr; outline: as §1
T2 sequence (P52333 whole entry): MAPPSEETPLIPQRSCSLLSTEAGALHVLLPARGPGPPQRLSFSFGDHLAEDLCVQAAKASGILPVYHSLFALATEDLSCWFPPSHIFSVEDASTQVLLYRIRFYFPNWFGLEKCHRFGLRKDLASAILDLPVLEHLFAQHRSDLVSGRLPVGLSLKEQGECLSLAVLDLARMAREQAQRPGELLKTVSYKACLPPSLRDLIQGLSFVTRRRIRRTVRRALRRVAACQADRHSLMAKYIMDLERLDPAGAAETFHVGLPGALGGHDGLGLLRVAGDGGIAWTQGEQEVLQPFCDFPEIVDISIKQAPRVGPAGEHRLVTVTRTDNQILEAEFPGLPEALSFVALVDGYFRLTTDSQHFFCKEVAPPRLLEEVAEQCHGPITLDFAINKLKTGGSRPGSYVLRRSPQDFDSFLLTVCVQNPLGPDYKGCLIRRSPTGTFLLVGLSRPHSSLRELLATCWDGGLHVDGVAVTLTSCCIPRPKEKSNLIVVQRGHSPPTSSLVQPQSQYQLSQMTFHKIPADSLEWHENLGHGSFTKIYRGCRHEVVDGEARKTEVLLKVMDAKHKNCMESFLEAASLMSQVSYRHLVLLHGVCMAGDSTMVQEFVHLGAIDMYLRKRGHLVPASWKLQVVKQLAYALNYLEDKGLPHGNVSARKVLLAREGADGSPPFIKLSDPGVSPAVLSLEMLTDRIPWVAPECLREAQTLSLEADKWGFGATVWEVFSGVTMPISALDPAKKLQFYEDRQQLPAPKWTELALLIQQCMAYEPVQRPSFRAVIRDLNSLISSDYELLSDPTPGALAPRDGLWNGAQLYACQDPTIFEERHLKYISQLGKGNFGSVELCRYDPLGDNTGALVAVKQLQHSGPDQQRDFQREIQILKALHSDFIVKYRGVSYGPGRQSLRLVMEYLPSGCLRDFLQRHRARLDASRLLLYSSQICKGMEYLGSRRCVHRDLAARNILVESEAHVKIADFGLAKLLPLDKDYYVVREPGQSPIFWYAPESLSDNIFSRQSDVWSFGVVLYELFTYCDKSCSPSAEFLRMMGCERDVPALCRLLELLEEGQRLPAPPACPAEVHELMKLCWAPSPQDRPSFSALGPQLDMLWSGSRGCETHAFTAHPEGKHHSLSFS

[7] = Cytotoxicity in C57BL/6 mouse splenocytes assessed as reduction of cell viability at 90 uM after 48 hrs by MTT assay; assay type: cell-based; conditions: splenocyte
[8] = molecular target: High affinity nerve growth factor receptor (Homo sapiens, UniProt P04629); test: Inhibition of recombinant TrkA after 1 hr; outline: as §1
[9] = molecular target: Vascular endothelial growth factor receptor 2 (Homo sapiens, UniProt P35968); test: Inhibition of recombinant KDR after 1 hr; outline: as §1
[10] = (§5) Immunosuppressive activity in C57BL/6 mouse splenocytes assessed as inhibition of concanavalin A-induced cell proliferation at 90 uM after 72 hrs by MTT assay; assay type: functional; conditions: C57BL/6, Splenocyte; outline: as §3
Mus musculus [11] = test: Immunosuppressive activity in delayed-type hypersensitivity BALB/C mouse model assessed as inhibition of sheep RBC-induced foot-pad swelling at 50 mg/kg, po qd for 5 days measured after 24 hrs last post dose; assay type: functional, organism-based; set-up: dose 50 mg/kg; outline: as §4
[12] = molecular target: Serine/threonine-protein kinase pim-1 (Homo sapiens, UniProt P11309); test: Inhibition of recombinant Pim1 after 1 hr; outline: as §1
[13] = (§6) Immunosuppressive activity in C57BL/6 mouse splenocytes assessed as inhibition of concanavalin A-induced cell proliferation at 30 uM after 72 hrs by MTT assay; assay type: functional; conditions: C57BL/6, Splenocyte; outline: as §3
[14] = molecular target: Tyrosine-protein kinase Yes (Homo sapiens, UniProt P07947); test: Inhibition of recombinant YES after 1 hr; outline: as §1
[15] = molecular target: Tyrosine-protein kinase ABL1 (Homo sapiens, UniProt P00519); test: Inhibition of recombinant c-Abl after 1 hr; outline: as §1
[16] = Inhibition of recombinant ERK after 1 hr; outline: as §1
[17] = molecular target: Tyrosine-protein kinase JAK2 (Homo sapiens, UniProt O60674); test: Inhibition of recombinant JAK2 after 1 hr; outline: as §1
Splenocyte [18] = test: as §5; assay type: functional; outline: as §3
Splenocyte [19] = test: as §6; assay type: functional; outline: as §3
Mus musculus [20] = test: Immunosuppressive activity in delayed-type hypersensitivity BALB/C mouse model assessed as inhibition of sheep RBC-induced foot-pad swelling at 50 to 120 mg/kg, po qd for 5 days measured after 24 hrs last post dose; assay type: functional; conditions: dose mg/kg 50-120; outline: as §4

Chain of High affinity nerve growth factor receptor (P04629 whole entry): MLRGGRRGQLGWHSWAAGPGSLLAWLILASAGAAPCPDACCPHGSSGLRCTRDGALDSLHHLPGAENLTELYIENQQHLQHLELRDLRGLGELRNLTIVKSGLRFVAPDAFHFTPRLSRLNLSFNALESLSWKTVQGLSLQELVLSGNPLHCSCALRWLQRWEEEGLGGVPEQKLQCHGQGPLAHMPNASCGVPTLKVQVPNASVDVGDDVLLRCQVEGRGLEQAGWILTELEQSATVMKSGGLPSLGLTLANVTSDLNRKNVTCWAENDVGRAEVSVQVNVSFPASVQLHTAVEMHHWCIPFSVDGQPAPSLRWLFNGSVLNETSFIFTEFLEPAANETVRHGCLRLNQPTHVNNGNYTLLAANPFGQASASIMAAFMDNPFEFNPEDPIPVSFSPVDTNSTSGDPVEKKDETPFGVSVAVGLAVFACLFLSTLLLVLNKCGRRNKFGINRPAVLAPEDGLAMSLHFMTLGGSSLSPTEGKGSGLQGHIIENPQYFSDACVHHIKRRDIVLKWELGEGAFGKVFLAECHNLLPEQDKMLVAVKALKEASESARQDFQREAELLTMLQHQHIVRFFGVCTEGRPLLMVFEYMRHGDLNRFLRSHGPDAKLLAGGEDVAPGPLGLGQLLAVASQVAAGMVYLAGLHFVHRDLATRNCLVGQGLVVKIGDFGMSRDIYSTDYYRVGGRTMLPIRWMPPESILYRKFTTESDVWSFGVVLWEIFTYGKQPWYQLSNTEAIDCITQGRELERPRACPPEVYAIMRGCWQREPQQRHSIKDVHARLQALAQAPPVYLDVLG
Chain of Tyrosine-protein kinase JAK2 (O60674 whole entry): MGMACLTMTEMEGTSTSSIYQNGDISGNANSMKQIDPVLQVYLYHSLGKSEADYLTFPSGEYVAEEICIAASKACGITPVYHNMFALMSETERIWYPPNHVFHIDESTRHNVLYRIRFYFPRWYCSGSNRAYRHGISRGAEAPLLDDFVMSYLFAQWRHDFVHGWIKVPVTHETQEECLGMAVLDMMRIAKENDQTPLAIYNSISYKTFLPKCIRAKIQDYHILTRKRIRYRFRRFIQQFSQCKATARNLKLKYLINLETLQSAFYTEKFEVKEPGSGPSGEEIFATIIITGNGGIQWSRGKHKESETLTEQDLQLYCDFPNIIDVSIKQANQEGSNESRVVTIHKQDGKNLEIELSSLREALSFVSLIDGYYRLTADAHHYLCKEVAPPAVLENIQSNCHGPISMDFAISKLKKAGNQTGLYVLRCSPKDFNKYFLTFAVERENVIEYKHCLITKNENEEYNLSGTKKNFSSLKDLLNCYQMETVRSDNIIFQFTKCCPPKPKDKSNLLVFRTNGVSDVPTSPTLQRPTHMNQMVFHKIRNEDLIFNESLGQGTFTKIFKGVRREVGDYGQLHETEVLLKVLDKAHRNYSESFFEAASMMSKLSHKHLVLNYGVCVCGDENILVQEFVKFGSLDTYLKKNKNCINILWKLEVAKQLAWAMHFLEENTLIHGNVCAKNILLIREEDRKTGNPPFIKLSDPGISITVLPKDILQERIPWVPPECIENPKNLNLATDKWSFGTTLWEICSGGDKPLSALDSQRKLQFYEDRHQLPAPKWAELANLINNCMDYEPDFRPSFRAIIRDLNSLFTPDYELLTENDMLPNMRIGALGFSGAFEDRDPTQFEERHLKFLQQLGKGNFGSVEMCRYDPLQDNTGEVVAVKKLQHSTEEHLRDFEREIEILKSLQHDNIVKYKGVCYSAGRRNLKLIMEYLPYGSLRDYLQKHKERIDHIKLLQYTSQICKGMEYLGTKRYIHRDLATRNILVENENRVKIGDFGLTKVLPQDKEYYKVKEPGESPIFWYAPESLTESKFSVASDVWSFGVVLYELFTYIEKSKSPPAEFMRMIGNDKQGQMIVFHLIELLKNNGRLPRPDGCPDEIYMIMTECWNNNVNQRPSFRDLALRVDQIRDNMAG
Chain of Vascular endothelial growth factor receptor 2 (P35968 whole entry): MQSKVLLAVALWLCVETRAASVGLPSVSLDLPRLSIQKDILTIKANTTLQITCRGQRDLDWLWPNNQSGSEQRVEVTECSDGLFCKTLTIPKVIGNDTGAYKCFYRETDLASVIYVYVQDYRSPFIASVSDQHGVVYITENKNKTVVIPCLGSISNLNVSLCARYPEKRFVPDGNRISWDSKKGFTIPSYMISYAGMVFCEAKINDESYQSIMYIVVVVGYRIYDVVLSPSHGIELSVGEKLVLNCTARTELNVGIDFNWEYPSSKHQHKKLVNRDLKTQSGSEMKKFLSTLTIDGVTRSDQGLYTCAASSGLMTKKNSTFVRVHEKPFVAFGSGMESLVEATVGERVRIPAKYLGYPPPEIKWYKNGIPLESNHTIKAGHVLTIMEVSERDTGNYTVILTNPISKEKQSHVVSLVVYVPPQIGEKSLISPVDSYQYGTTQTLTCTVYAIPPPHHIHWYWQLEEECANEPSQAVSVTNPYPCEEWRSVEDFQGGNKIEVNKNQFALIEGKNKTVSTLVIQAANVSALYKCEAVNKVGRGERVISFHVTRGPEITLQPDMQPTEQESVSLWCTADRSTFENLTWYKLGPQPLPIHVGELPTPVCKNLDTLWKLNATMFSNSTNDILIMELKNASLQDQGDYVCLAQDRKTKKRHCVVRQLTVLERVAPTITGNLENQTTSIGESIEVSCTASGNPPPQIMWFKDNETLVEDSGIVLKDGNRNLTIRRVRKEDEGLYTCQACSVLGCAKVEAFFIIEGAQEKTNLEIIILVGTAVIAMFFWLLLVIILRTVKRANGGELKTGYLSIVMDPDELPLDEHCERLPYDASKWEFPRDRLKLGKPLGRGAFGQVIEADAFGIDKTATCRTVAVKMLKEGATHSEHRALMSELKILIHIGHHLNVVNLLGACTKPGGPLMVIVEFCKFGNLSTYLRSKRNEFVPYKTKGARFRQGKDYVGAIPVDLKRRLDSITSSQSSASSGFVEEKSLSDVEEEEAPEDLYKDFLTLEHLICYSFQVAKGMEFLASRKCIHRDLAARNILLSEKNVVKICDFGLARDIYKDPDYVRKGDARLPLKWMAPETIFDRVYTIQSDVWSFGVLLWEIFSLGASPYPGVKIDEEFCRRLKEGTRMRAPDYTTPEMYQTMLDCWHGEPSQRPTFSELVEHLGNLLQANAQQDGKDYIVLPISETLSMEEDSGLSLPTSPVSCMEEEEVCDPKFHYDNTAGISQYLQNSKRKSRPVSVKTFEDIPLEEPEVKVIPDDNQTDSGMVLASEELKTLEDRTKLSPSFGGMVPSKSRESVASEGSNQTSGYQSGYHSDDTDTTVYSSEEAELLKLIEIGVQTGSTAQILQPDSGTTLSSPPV
Chain of Tyrosine-protein kinase ABL1 (P00519 whole entry): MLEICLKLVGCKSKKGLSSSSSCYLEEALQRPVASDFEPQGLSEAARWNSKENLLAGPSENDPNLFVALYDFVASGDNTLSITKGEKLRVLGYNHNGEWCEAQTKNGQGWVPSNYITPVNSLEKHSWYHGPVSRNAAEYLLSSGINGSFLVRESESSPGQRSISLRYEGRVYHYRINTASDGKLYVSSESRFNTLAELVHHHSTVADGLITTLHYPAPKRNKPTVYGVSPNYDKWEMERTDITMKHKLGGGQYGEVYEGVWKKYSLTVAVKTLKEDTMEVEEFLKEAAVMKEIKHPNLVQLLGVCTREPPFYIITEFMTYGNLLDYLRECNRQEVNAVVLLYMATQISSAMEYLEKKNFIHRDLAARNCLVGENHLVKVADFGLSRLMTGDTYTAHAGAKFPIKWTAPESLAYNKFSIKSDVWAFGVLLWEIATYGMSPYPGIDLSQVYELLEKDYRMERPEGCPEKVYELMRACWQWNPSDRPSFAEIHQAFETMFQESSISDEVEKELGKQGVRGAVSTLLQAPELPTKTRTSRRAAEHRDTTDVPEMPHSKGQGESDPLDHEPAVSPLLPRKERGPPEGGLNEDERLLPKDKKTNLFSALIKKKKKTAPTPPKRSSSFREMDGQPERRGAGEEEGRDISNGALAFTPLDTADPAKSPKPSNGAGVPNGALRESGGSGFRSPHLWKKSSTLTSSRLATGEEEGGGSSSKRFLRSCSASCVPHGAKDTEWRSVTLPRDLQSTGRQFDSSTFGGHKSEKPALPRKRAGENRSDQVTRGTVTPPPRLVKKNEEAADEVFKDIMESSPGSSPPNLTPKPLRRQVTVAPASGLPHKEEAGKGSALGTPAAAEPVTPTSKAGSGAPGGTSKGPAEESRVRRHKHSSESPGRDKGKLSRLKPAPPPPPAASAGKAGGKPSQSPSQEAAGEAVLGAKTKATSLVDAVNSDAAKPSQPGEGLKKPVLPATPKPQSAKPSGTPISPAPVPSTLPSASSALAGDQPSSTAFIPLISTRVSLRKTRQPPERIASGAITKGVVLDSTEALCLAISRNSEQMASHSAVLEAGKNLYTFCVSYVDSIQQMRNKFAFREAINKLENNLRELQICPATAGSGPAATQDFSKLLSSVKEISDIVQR
Chain of Serine/threonine-protein kinase pim-1 (P11309 whole entry): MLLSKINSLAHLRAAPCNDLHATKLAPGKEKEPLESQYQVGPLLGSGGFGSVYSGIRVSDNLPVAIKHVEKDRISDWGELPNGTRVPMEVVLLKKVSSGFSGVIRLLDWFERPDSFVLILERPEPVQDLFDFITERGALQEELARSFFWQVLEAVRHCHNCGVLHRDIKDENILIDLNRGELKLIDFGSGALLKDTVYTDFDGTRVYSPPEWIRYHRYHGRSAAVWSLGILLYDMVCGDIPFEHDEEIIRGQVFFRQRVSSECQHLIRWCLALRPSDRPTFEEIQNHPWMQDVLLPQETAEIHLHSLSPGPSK

Compound: O=C(CCc1cn(Cc2ccc(Cl)cc2)c2ccccc12)Nc1ccc([N+](=O)[O-])cc1
- Activity (Mus musculus [1]): Non-toxic
- IC50 (Aurora kinase A): > 100 µM
- inhibition (Splenocyte [2]): Dose-dependent effect
- IC50 [3]: 19.8 µM
- inhibition (Mus musculus [4]): Dose-dependent effect
- IC50 [5]: > 100 µM
- IC50 [6]: 34.2 µM
- Activity [7]: Non-toxic
- IC50 [8]: > 100 µM
- IC50 [9]: 33.2 µM
- inhibition at 90 µM [10]: 92%
- inhibition (Mus musculus [11]): Active
- IC50 [12]: > 100 µM
- inhibition at 30 µM [13]: 87%
- IC50 [14]: 38.1 µM
- IC50 [15]: > 100 µM
- IC50 [16]: > 100 µM
- IC50 [17]: 107 µM

Compound: N#Cc1ccc(NC(=O)CCc2cn(Cc3ccc(Cl)cc3)c3ccccc23)cc1
- inhibition at 90 µM [10]: 78%
- inhibition at 30 µM [13]: 30%

Compound: O=C(CCc1cn(Cc2ccc(Cl)cc2)c2ccccc12)Nc1ccccc1
- inhibition (Splenocyte [18]): inactive
- inhibition (Splenocyte [19]): inactive

Compound: O=C(CCc1cn(Cc2ccc(Cl)cc2)c2ccccc12)Nc1cccc2cnccc12
- inhibition at 90 µM [10]: 17%
- inhibition (Splenocyte [19]): inactive

Compound: O=C(CCc1cn(Cc2ccc(Cl)cc2)c2ccccc12)Nc1ccccn1
- inhibition at 90 µM [10]: 26%
- inhibition (Splenocyte [19]): inactive

Compound: O=C(CCc1cn(Cc2ccc(Cl)cc2)c2ccccc12)Nc1ccncc1
- IC50 (Aurora kinase A): > 100 µM
- IC50 [3]: 17 µM
- IC50 [5]: > 100 µM
- IC50 [6]: 52 µM
- IC50 [8]: > 100 µM
- IC50 [9]: 26 µM
- inhibition at 90 µM [10]: 87%
- IC50 [12]: > 100 µM
- inhibition at 30 µM [13]: 19%
- IC50 [14]: 30 µM
- inhibition (INH) (Mus musculus [20]): 69%
- IC50 [15]: > 100 µM
- IC50 [16]: > 100 µM
- IC50 [17]: 134 µM

Compound: O=C(CCc1cn(Cc2ccc(Cl)cc2)c2ccccc12)Nc1cccnc1
- inhibition at 90 µM [10]: 40%
- inhibition at 30 µM [13]: 28%

Compound: O=C(CCc1cn(Cc2ccc(Cl)cc2)c2ccccc12)Nc1ccnc2ccccc12
- inhibition at 90 µM [10]: 37%
- inhibition at 30 µM [13]: 20%

Compound: O=C(CCc1cn(Cc2ccc(Cl)cc2)c2ccccc12)Nc1ccc2ncccc2c1
- inhibition at 90 µM [10]: 86%
- inhibition (Splenocyte [19]): inactive

Compound: Nc1ccc(NC(=O)CCc2cn(Cc3ccc(Cl)cc3)c3ccccc23)cc1
- inhibition (Splenocyte [18]): inactive
- inhibition (Splenocyte [19]): inactive

Compound: O=C(CCc1cn(Cc2ccc(Cl)cc2)c2ccccc12)Nc1cccc2ncccc12
- inhibition (Splenocyte [18]): inactive
- inhibition (Splenocyte [19]): inactive

Compound: O=C(CCc1cn(Cc2ccc(Cl)cc2)c2ccccc12)Nc1ccc(C(F)(F)F)cc1
- inhibition at 90 µM [10]: 18%
